Data set [1] in a line: Cysteamine reactivity of the compound in PBS assessed as second order rate constant for free cysteamine release at 250 uM and pH 7.4 after 90 mins by DTNB reagent based RP-UHPLC analysis. In outline:
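Compound (250 µM) was mixed with equimolar cysteamine in pH 7.4 PBS containing 12.5% CH3CN at 37 °C. Free cysteamine was tracked with DTNB at several time points over 90 min. Second-order k2 came from 1/[CAM] = 1/[CAM]0 + kt, using 3–10 points per plot; mean ± SEM of ≥3 experiments.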

Data set [2] in a line: Cysteamine reactivity in PBS assessed as free compound level at pH 7.4 measured after 60 mins by DTNB reagent based RP-UHPLC analysis. In outline: (§1)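 The compound was reacted with excess cysteamine in pH 7.4 phosphate buffer with CH3CN cosolvent at 37 °C. Remaining compound was followed by UHPLC over 4 h, sampled at 30 min, 60 min and 4 h, and expressed as percent of starting concentration.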

Data set [3] can be described thus: Cysteamine reactivity in PBS assessed as free compound level at pH 7.4 measured after 4 hrs by DTNB reagent based RP-UHPLC analysis. In outline: as §1
Data set [4] addresses NACHT, LRR and PYD domains-containing protein 3 (Mus musculus) (UniProt Q8R4B8). Kind of data set: Inhibition of NLRP3 inflammasome in LPS-primed C57BL/6 mouse bone marrow derived macrophages assessed as reduction in ATP-induced IL-1beta production at 10 uM preincubated for 1 hr followed by stimulation with ATP measured after 30 mins by ELISA. In outline:
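C57BL/6 bone marrow macrophages, differentiated with 20% L-cell medium, were primed with LPS (1 µg/mL, 3 h). They were then exposed to compound or vehicle for 1 h and stimulated with ATP (5 mM, 30 min). IL-1β released into the medium was measured by ELISA.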
Background: ELISA stands for enzyme-linked immunosorbent assay.

Data set [5] deals with NACHT, LRR and PYD domains-containing protein 3 (Homo sapiens) (UniProt Q96P20). Kind of data set: Inhibition of recombinant YFP-tagged NLRP3 (unknown origin) expressed in HEK293 cells co-expressing luciferase at 10 to 100 uM after 24 hrs by BRET assay. It counts as cell-based. In outline: (§2)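 HEK293 cells stably expressing YFP-NLRP3-Luc were grown in DMEM with 10% FCS, plated on poly-L-lysine, and exposed to compound or vehicle (15 h per methods; 24 h per figure legend). Cells were washed, then BRET was read after adding coelenterazine-H (5 µM). Kinetics used nigericin (10 µM) in vehicle or high-K+ (140 mM) buffer. Slopes of three phases were taken; mean ± SEM, n = 5–12.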
NACHT, LRR and PYD domains-containing protein 3 (Homo sapiens), sequence (Q96P20 whole entry, the tested form may be a part): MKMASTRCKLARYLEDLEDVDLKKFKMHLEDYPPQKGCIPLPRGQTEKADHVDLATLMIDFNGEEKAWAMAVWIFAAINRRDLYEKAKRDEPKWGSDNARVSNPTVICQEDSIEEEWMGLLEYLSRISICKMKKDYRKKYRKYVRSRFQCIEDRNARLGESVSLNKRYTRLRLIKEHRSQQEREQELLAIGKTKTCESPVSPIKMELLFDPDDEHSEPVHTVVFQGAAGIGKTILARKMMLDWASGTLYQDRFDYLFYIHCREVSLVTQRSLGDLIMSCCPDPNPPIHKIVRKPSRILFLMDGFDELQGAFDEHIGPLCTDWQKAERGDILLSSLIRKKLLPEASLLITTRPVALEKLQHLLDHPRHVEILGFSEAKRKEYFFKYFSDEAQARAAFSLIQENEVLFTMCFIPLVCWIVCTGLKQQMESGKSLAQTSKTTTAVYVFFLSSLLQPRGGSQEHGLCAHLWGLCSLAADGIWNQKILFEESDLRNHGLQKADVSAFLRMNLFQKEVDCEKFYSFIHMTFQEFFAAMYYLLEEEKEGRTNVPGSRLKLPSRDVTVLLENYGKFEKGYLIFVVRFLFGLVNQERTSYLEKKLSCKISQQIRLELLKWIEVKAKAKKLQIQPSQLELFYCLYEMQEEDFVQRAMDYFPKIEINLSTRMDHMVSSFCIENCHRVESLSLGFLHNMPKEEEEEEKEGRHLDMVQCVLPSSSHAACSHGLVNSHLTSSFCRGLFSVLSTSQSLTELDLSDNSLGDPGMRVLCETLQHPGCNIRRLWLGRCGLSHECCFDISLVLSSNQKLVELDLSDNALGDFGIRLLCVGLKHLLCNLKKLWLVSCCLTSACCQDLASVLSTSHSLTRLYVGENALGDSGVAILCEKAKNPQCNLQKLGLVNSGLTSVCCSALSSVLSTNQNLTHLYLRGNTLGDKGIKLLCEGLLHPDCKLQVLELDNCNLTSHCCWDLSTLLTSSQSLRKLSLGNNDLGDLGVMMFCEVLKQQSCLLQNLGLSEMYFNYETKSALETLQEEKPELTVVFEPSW

The test system of another data set is HEK293. Kind of data set: Cytotoxicity against HEK293 cells assessed as extracellular LDH level at 10 to 100 uM after 24 hrs. It counts as cell-based. To be noted: human, hek293, 24 h.
The target of data set [6] is NACHT, LRR and PYD domains-containing protein 3 (Homo sapiens) (UniProt Q96P20). Kind of data set: Inhibition of recombinant YFP-tagged NLRP3 (unknown origin) expressed in HEK293 cells co-expressing luciferase assessed as initial conformational changes in protein by measuring increase in nigericin-induced decrease in intracellular K+ level at 10 to 100 uM measured after 24 hrs by BRET assay. It counts as cell-based. In outline:
as §2

Data set [7] can be described thus: Solubility of the compound in PBS at 1.56 mg […] and pH 7.4 after 24 hrs by UHPLC-MS analysis. It counts as physicochemical.
The test system of the next data set is Jejunum. Kind of data set: Drug metabolism in Sprague-Dawley rat jejunum assessed as 2-(2-chlorobenzyl)acrylic acid level at 12.5 mg as suspension in olive oil measured after 2 hrs by UHPLC-M. It counts as ADME, tissue-based. Particulars: in vivo.
Data set [8] deals with Liver. Kind of data set: Drug metabolism in Sprague-Dawley rat liver microsomes assessed as formation of 2-(2-chlorobenzyl)acrylic acid at 100 uM at <1 min in presence of NADPH by UHPLC-MS analysis. It counts as ADME, microsome. In general terms: Liver microsomes are vesicles of endoplasmic reticulum, rich in cytochrome P450 enzymes.
In data set [9] the test system is Liver. Kind of data set: Drug metabolism in Sprague-Dawley rat liver microsomes assessed as formation of 2-(2-chlorobenzyl)acrylic acid at 100 uM up to 2 hrs in absence of NADPH by UHPLC-MS analysis. It counts as ADME, microsome.
Data set [10] deals with Rattus norvegicus. Kind of data set: Antiinflammatory activity in DNBS-induced Sprague-Dawley rat colitis model assessed as body weight recovery at 12.5 to 50 mg/kg/day, ig administered as suspension in olive oil for 6 days simulatneously with 6 days of DNBS-challenge measured daily during compound dosing. It counts as functional, organism-based. In outline: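 Colitis was induced with intrarectal DNBS (15 mg in 0.25 mL 50% ethanol). Intragastric treatment ran 6 days from the day of induction: 1 mg/kg/day in 1% methylcellulose, or 12.5–50 mg/kg/day in olive oil. Body weight change (g) was recorded at the end of treatment, mean ± SEM, n = 10.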

Data set [11] deals with Rattus norvegicus. Kind of data set: Antiinflammatory activity in DNBS-induced Sprague-Dawley rat colitis model assessed as attenuation of DNBS-induced decrease in colonic length administered ig as suspension in olive oil for 6 days simulatneously with 6 days of DNBS-challenge. It counts as functional.
The subject of data set [12] is Rattus norvegicus. Kind of data set: Antiinflammatory activity in DNBS-induced Sprague-Dawley rat colitis model assessed as DNBS-induced decrease in colonic length at 12.5 mg/kg/day, ig administered as suspension in olive oil for 6 days simulatneously with 6 days of DNBS-challenge (reference value: -34.4%). It counts as functional. Further details: scale not given: the % may be the effect or the level left.

Data set [13] relates to Rattus norvegicus. Kind of data set: Anti-inflammatory activity in DNBS-induced Sprague-Dawley rat colitis model assessed as reduction in DNBS-induced IL-1beta levels in colon administered ig for 6 days simulatneously with 6 days of DNBS-challenge by ELISA. It counts as functional.
The test system of data set [14] is Rattus norvegicus. Kind of data set: Anti-inflammatory activity in DNBS-induced Sprague-Dawley rat colitis model assessed as DNBS-induced IL-1beta levels in colon at 25 mg/kg/day, ig for 6 days simulatneously with 6 days of DNBS-challenge by ELISA (reference value: 22.3 +/- 2.9 ng/mg). It counts as functional.
Data set [15] deals with Rattus norvegicus. Kind of data set: Anti-inflammatory activity in DNBS-induced Sprague-Dawley rat colitis model assessed as DNBS-induced TNFalpha levels in colon at 25 mg/kg/day, ig for 6 days simulatneously with 6 days of DNBS-challenge by ELISA (reference value: 5.9 +/- 0.6 pg/mg). It counts as functional.
Data set [16] deals with NACHT, LRR and PYD domains-containing protein 3 (Mus musculus) (UniProt Q8R4B8). Kind of data set: Inhibition of NLRP3 inflammasome in LPS-primed C57BL/6 mouse bone marrow derived macrophages assessed as reduction in nigericin-induced pyroptosis at 10 to 100 uM preincubated for 1 hr followed by stimulation with ATP measured after 30 mins by LDH release assay. In outline:
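Bone marrow macrophages from C57BL/6 mice, differentiated with 20% L-cell medium, primed with LPS (1 µg/mL, 3 h). Test agent or vehicle was added for 1 h, then ATP (5 mM, 30 min) or nigericin (10 µM, 30 min). IL-1β in the medium was measured by ELISA. LDH in the medium was measured colorimetrically as % of total cellular LDH.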
(LDH leaks from cells whose membrane has failed.)

The subject of data set [17] is Rattus norvegicus. Kind of data set: Toxicity in Sprague-Dawley rat at 50 mg/kg/day, ig. It counts as organism-based. Particulars: in vivo, po. In short, it runs like this:
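Rats received intrarectal DNBS (15 mg in 0.25 mL 50% ethanol) or none. Dosing was intragastric for 6 days from induction: compound 12.5–50 mg/kg/day in 0.2 mL olive oil, or dexamethasone 1 mg/kg/day in 0.2 mL 1% methylcellulose. Body weight change was recorded at end; n = 10, mean ± SEM.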

The values that follow come from ChEMBL document CHEMBL4014309, “Development of an Acrylate Derivative Targeting the NLRP3 Inflammasome for the Treatment of Inflammatory Bowel Disease” (J Med Chem, 2017).

The solubility is the dissolved amount per volume that the medium holds.

Values after ≈ are worked out from the molar mass of the structure shown. Active and inactive are the calls of the source. The calls are words filed in the database; no cut-off is given here.

NACHT, LRR and PYD domains-containing protein 3 (Mus musculus), sequence (Q8R4B8 whole entry, the tested form may be a part): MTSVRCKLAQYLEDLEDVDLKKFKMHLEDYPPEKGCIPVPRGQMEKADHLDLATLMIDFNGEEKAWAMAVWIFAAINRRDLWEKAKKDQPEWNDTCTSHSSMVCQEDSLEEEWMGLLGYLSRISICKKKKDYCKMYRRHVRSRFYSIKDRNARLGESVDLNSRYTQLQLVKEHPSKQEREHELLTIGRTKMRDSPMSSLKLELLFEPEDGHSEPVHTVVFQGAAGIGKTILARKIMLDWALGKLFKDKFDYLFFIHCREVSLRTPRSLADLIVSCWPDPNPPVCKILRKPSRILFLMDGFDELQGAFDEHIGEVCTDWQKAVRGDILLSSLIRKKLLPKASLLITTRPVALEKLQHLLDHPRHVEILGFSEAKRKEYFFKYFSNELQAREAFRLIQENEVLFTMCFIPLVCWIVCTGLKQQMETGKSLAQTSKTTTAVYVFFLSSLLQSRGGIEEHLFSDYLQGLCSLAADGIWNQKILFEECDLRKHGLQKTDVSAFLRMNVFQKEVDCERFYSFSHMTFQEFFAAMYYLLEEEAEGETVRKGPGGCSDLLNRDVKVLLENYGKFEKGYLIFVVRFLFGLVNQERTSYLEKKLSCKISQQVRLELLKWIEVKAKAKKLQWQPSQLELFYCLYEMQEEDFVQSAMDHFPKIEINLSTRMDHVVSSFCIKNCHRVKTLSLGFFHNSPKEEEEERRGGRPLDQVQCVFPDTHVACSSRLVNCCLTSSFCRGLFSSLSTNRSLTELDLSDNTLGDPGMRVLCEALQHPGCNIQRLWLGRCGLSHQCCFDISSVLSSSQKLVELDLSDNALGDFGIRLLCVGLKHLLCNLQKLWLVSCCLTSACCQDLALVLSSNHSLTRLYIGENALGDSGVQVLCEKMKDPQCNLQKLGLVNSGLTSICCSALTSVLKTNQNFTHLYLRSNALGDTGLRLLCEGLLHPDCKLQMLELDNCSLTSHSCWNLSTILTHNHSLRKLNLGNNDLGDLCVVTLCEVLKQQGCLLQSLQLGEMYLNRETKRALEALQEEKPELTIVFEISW

Take `C=C(Cc1ccccc1Cl)C(=O)OCC`: the Drug metabolism entry in [1] was “Metabolite not detected”; in the data set on Jejunum, “Metabolite_Detected”; in the data set on Liver [8], “Metabolite_Detected”; in the data set with Liver [9], “Metabolite_Detected”. Further, the results for the Stability in data set [2] and in [3] were 83.3% and 77.5%, respectively. In addition, the inhibition entry in data set [4], in data set [5] and in [16] was “Active” in each case. Moreover, the Activity entry was “Non-Toxic” with HEK293; “Dose-dependent effect” in the data set on Rattus norvegicus [11]; -19% with Rattus norvegicus [12]; “Dose-dependent effect” with Rattus norvegicus [13]; 12.8 ng/mg with Rattus norvegicus [14]; 3.3 pg/mg with Rattus norvegicus [15]. Besides, the Activity result with Rattus norvegicus [17] was “Non-Toxic”. Also, the inhibition entry in [6] was “inactive”. The solubility at 24 h in data set [7] worked out at 6 µg/mL (≈ 26.7 µM). Moreover, the result with Rattus norvegicus [10] was Active.
